Values after ≈ are worked out from the molar mass of the structure shown. Active and inactive are the calls of the source. The calls are words filed in the database; no cut-off is given here.
What was measured:
[1] = molecular target: T1, Monoglyceride lipase (Homo sapiens) (UniProt Q99685); experiment: Reversible inhibition of human recombinant MAGL using 4-nitrophenylacetate as substrate incubated for 15 mins in presence of DTT by microplate reader analysis
T1 sequence (whole entry): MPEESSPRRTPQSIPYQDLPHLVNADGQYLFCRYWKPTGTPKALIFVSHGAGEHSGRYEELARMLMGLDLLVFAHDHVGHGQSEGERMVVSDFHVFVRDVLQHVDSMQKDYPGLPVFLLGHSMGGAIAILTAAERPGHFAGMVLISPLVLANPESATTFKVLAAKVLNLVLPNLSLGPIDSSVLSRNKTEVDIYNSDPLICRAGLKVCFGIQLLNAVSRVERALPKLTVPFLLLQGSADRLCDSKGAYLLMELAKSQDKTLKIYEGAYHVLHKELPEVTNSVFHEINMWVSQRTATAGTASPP
In short: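 Human recombinant MAGL (11 ng/well) in 10 mM Tris, pH 7.2, with 1 mM EDTA and 0.1 mg/mL BSA, at room temperature. Compound plus 4-NPA incubated 15 min with 10 μM DTT before enzyme addition. Compound final 320–0.02 nM. Absorbance at 405 nm after 30 min, blank-subtracted. IC50 from sigmoidal dose–response fit.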

[2] = molecular target: T2, Monoacylglycerol lipase ABHD6 (Mus musculus) (UniProt Q8R2Y0); experiment: Inhibition of mouse brain ABHD6 at 10 uM incubated with compound for 25 mins by TAMRA-FP probe based SDS-PAGE analysis; format: tissue-based
T2 sequence (whole entry): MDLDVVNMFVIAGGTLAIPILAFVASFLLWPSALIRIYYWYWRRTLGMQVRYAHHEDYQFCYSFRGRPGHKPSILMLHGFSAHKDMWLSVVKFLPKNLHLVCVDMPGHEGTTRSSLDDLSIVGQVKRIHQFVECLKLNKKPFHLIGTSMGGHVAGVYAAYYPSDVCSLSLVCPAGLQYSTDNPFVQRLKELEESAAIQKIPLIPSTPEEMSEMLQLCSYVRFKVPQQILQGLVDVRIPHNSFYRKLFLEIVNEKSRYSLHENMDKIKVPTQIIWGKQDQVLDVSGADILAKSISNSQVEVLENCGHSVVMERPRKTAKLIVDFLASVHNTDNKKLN
In short: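 Mouse brain membranes (2 mg/mL final, in PBS) preincubated 25 min at 25 °C with test compound (10 μM final) or DMSO vehicle. Controls: JZL-184, URB597 4 μM, WWL70 10 μM, THL, MAFP 5 μM. TAMRA-FP 125 nM final added for 5 min at 25 °C. Reaction stopped with Laemmli buffer, 3 min at 25 °C then 10 min at 90 °C. Separation by 10% SDS-PAGE, fluorescence scanning, three independent experiments.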

[3] = Thermodynamic aqueous solubility of the compound by LC-MS/MS analysis; format: physicochemical; details: read-out: Therm_solubility
In short: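 Solid compound (1 mg) shaken overnight in 1 mL distilled water at room temperature. Suspension passed through a 0.45 μm nylon filter. Dissolved compound quantified in triplicate by UV/LC-MS or LC-MS/MS against a calibration curve of compound in methanol.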

[4] = Apparent permeability of the compound by PAMPA method; format: ADME
In short: (§1)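 Donor solution made from 1 mM DMSO stock diluted in 25 mM phosphate buffer pH 7.4 to 500 μM final. Filter coated with 1% (w/v) phosphatidylcholine in dodecane. Acceptor was 1:1 v/v DMSO/phosphate buffer. Sandwich incubated 5 h at room temperature. Compound in donor and acceptor wells quantified by UV/LC-MS.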

[5] = Permeability of the compound assessed as membrane retention rate by PAMPA method; format: ADME; in short: as §1
[6] = Metabolic stability in human liver microsome in presence of NADPH-regenerating system by UV/LC-MS analysis; format: ADME; details: microsomes
In short: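 Compound incubated 1 h at 37 °C with human liver microsomes (0.2 mg/mL) and an NADPH-regenerating system (NADPH 0.2 mM, NADP+ 1 mM, glucose-6-phosphate 4 mM, G6PDH 4 unit/mL, MgCl2 48 mM) in 25 mM phosphate buffer pH 7.4. Quenched with acetonitrile, then centrifuged. Parent and metabolites measured by UV/LC-MS. Percent unmetabolized obtained against reference solutions; three independent experiments.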

[7] = Stability in human plasma measured after 24 hrs by UV/LC-MS analysis; format: ADME, cell-free; details: read-out: Stability
In short: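 Compound (2 mM) incubated at 37 °C in pooled human plasma (55.7 mg protein/mL) with HEPES 25 mM, NaCl 140 mM, pH 7.4. Samples taken at 0–24 h and precipitated with cold acetonitrile. After centrifugation, supernatant analysed by UV/LC-MS. Three independent experiments.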

[8] = Toxicity in Tenebrio molitor coleoptera assessed as lethal dose measured for 7 days; details: time 7 day
In short: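 Tenebrio molitor beetles used within three days of metamorphosis. Compound dissolved in DMSO, 1 μL injected into the hemocoel between pronotum and elytron. Range-finding on 1 insect starting at 200 mg/kg. Dose then given to five insects with survival monitored 7 days, repeated until LD50 found, and confirmed in ten insects.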

Row | Structure (SMILES) | inhibition [1] | inhibition [2] | solubility thermodynamic [3] [µg/mL] | Papp [4] [×10⁻⁶ cm/s] | R% [5] [%] | Stability [6] [%] | remaining at 24 h [7] [%] | LD50 at 168 h [8] [mg/kg]
1 | O=C(c1cccc(O)c1)N1CCC(Cc2ccc(F)c(Sc3cc(C(F)(F)F)ccn3)c2)CC1 | inactive | inactive |  |  |  |  |  | 
2 | O=C(c1cc(O)ccc1F)N1CCC(Cc2cccc(Sc3cc(C(F)(F)F)ccn3)c2)CC1 | inactive | inactive | 0.00321 (≈ 0.00655 µM) | 3.3 | 17.3 | 96.76 | 74.1 | 200
3 | O=C(c1cc(O)ccc1F)N1CCN(Cc2cccc(Sc3cc(C(F)(F)F)ccn3)c2)CC1 | inactive | inactive | 5.47 (≈ 11.1 µM) | 1.33 | 3.2 | 98.51 | > 99 | 300
4 | O=C(c1cccc(O)c1)N1CCC(Cc2cccc(Sc3cc(C(F)(F)F)ccn3)c2)CC1 | inactive | inactive |  |  |  |  |  | 

— ChEMBL document CHEMBL5532647, “Design, synthesis, ADME and biological evaluation of benzylpiperidine and benzylpiperazine derivatives as novel reversible monoacylglycerol lipase (MAGL) inhibitors” (Eur J Med Chem, 2024)
